# Experiments:
# Rattus norvegicus [1] = species on record: Rattus norvegicus; test: Radioactivity distribution in kidney of normal fischer rat after injection of [18F]fluoro-2-methylpropanoic acid after 30 min.; type: ADME, organism-based; details: in vivo, 0.5 h
# Procedure, shortened: (§1)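 Normal male Fischer 344 rats (200–250 g), anesthetized with i.m. ketamine:xylazine (1:1), got ~85 μCi of tracer in 0.3 mL sterile water i.v. via tail-vein catheter. Groups of four were killed at 5, 30, 60 or 120 min. Tissues were weighed and gamma-counted against dose standards, and counts were decay-corrected to %ID/g. Results are mean ± standard error (n = 4), compared by one-way ANOVA.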
# Rattus norvegicus [2] = species on record: Rattus norvegicus; test: Radioactivity distribution in kidney of normal fischer rat after injection of [18F]fluoro-2-methylpropanoic acid after 60 min.; type: ADME, organism-based; details: in vivo, 1 h
# Procedure, shortened: (§2)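 Male Fischer 344 rats (200–250 g), fed ad libitum, anesthetized with intramuscular ketamine:xylazine (1:1, 0.1 mL/100 g). About 85 μCi tracer in 0.3 mL sterile water was given by tail-vein catheter. Groups of four were killed at 5, 30, 60 or 120 min. Tissues were weighed and gamma-counted against dose standards, decay-corrected, and expressed as %ID/g (mean ± standard error).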
# Rattus norvegicus [3] = species on record: Rattus norvegicus; test: Radioactivity distribution in kidney of tumor-bearing fischer rat after injection of [18F]fluoro-2-methylpropanoic acid after 120 min; type: ADME, organism-based; details: in vivo, 2 h
# Procedure, shortened: (§3)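 Male Fischer 344 rats carried intracranial 9L gliosarcoma, stereotactically implanted (4×10^4 cells) and used 17–19 days later. Awake, restrained animals received about 35 μCi tracer in 0.3 mL sterile water via the tail vein and were killed at 5, 60 or 120 min (n = 4–5). Tissues were weighed, gamma-counted, decay-corrected and reported as %ID/g ± standard error.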
# Rattus norvegicus [4] = species on record: Rattus norvegicus; test: Radioactivity distribution in kidney of tumor-bearing fischer rat after injection of [18F]fluoro-2-methylpropanoic acid after 60 min; type: ADME, organism-based; details: in vivo, 1 h; procedure, shortened: as §3
# Rattus norvegicus [5] = species on record: Rattus norvegicus; test: Radioactivity distribution in muscle of tumor-bearing fischer rat after injection of [18F]fluoro-2-methylpropanoic acid after 120 min; type: ADME, organism-based, Muscle tissue; details: in vivo, 2 h; procedure, shortened: as §3
# Rattus norvegicus [6] = species on record: Rattus norvegicus; test: Radioactivity distribution in blood of normal fischer rat after injection of [18F]fluoro-2-methylpropanoic acid after 30 min.; type: ADME, organism-based; details: in vivo, 0.5 h; procedure, shortened: as §1
# Rattus norvegicus [7] = species on record: Rattus norvegicus; test: Radioactivity distribution in brain of normal fischer rat after injection of [18F]fluoro-2-methylpropanoic acid after 5 min.; type: ADME, organism-based; details: in vivo; procedure, shortened: as §1
# Rattus norvegicus [8] = species on record: Rattus norvegicus; test: Radioactivity distribution in brain of normal fischer rat after injection of [18F]fluoro-2-methylpropanoic acid after 60 min.; type: ADME, organism-based; details: in vivo, 1 h; procedure, shortened: as §1
# Rattus norvegicus [9] = species on record: Rattus norvegicus; test: Radioactivity distribution in spleen of normal fischer rat after injection of [18F]fluoro-2-methylpropanoic acid after 5 min.; type: ADME, organism-based; details: in vivo
# Procedure, shortened: (§4)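 Male Fischer 344 rats (200–250 g), fed ad libitum, under intramuscular ketamine:xylazine anesthesia, got ~85 μCi radiotracer in 0.3 mL sterile water by tail-vein catheter. Groups of four were killed at 5, 30, 60 or 120 min. Dissected tissues were weighed and gamma-counted with dose standards. Counts were decay-corrected and given as %ID/g, mean ± standard error. Tissues were compared by one-way ANOVA.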
# Rattus norvegicus [10] = species on record: Rattus norvegicus; test: Radioactivity distribution in spleen of tumor-bearing fischer rat after injection of [18F]fluoro-2-methylpropanoic acid after 120 min; type: ADME, organism-based; details: in vivo, 2 h
# Procedure, shortened: (§5)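 Male Fischer rats had 4×10^4 9L gliosarcoma cells implanted stereotactically into the brain, 3 mm right of midline, 1 mm anterior to bregma, 5 mm deep. They were used 17–19 days later. Awake, restrained rats got ~35 μCi in 0.3 mL sterile water by tail vein and were killed at 5, 60 or 120 min. Tissues, tumor and contralateral brain were gamma-counted, decay-corrected, as %ID/g, mean ± SE, n = 4–5.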
# Rattus norvegicus [11] = species on record: Rattus norvegicus; test: Radioactivity distribution in testis of normal fischer rat after injection of [18F]fluoro-2-methylpropanoic acid after 30 min.; type: ADME, organism-based; details: in vivo, 0.5 h; procedure, shortened: as §4
# Rattus norvegicus [12] = species on record: Rattus norvegicus; test: Radioactivity distribution in testis of normal fischer rat after injection of [18F]fluoro-2-methylpropanoic acid after 5 min.; type: ADME, organism-based; details: in vivo; procedure, shortened: as §4
# Rattus norvegicus [13] = species on record: Rattus norvegicus; test: Radioactivity distribution in testis of normal fischer rat after injection of [18F]fluoro-2-methylpropanoic acid after 60 min.; type: ADME, organism-based; details: in vivo, 1 h; procedure, shortened: as §4
# Rattus norvegicus [14] = species on record: Rattus norvegicus; test: Radioactivity distribution in lung of normal fischer rat after injection of [18F]-fluoro-2-methylpropanoic acid after 60 min.; type: ADME, organism-based; details: in vivo, 1 h; procedure, shortened: as §2
# Rattus norvegicus [15] = species on record: Rattus norvegicus; test: Radioactivity distribution in lung of tumor-bearing fischer rat after injection of [18F]-fluoro-2-methylpropanoic acid after 120 min; type: ADME, organism-based; details: in vivo, 2 h; procedure, shortened: as §3
# Rattus norvegicus [16] = species on record: Rattus norvegicus; test: Radioactivity distribution in pancreas of normal fischer rat after injection of [18F]fluoro-2-methylpropanoic acid after 60 min.; type: ADME, organism-based; details: in vivo, 1 h; procedure, shortened: as §2
# Rattus norvegicus [17] = species on record: Rattus norvegicus; test: Radioactivity distribution in muscle of normal fischer rat after injection of [18F]fluoro-2-methylpropanoic acid after 120 min.; type: ADME, organism-based, Muscle tissue; details: in vivo, 2 h; procedure, shortened: as §2
# Rattus norvegicus [18] = species on record: Rattus norvegicus; test: Radioactivity distribution in muscle of normal fischer rat after injection of [18F]fluoro-2-methylpropanoic acid after 30 min.; type: ADME, organism-based, Muscle tissue; details: in vivo, 0.5 h; procedure, shortened: as §2
# Rattus norvegicus [19] = species on record: Rattus norvegicus; test: Radioactivity distribution in testis of tumor-bearing fischer rat after injection of [18F]fluoro-2-methylpropanoic acid after 60 min; type: ADME, organism-based; details: in vivo, 1 h; procedure, shortened: as §5
# Rattus norvegicus [20] = species on record: Rattus norvegicus; test: Radioactivity distribution in lung of tumor-bearing fischer rat after injection of [18F]-fluoro-2-methylpropanoic acid after 5 min; type: ADME, organism-based; details: in vivo; procedure, shortened: as §3
# Rattus norvegicus [21] = species on record: Rattus norvegicus; test: Radioactivity distribution in bone of tumor-bearing fischer rat after injection of [18F]fluoro-2-methylpropanoic acid after 120 min; type: ADME, organism-based, Bone element; details: in vivo, 2 h
# Procedure, shortened: (§6)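 Male Fischer 344 rats carried intracranial 9L gliosarcoma, implanted stereotactically (4×10^4 cells) and used 17–19 days later. Awake restrained rats got ~35 μCi of tracer in 0.3 mL sterile water by tail-vein injection and were killed at 5, 60 or 120 min. Tissues were weighed and gamma-counted, and counts were decay-corrected to %ID/g. Results are mean ± standard error; n = 4 at 5 and 120 min, n = 5 at 60 min.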
# Rattus norvegicus [22] = species on record: Rattus norvegicus; test: Radioactivity distribution in bone of tumor-bearing fischer rat after injection of [18F]fluoro-2-methylpropanoic acid after 60 min; type: ADME, organism-based, Bone element; details: in vivo, 1 h; procedure, shortened: as §6
# Rattus norvegicus [23] = species on record: Rattus norvegicus; test: Radioactivity distribution in blood of normal fischer rat after injection of [18F]fluoro-2-methylpropanoic acid after 5 min.; type: ADME, organism-based; details: in vivo; procedure, shortened: as §1
# Rattus norvegicus [24] = species on record: Rattus norvegicus; test: Radioactivity distribution in blood of tumor-bearing fischer rat after injection of [18F]fluoro-2-methylpropanoic acid after 5 min; type: ADME, organism-based; details: in vivo; procedure, shortened: as §6
# Rattus norvegicus [25] = species on record: Rattus norvegicus; test: Radioactivity distribution in blood of tumor-bearing fischer rat after injection of [18F]fluoro-2-methylpropanoic acid after 60 min; type: ADME, organism-based; details: in vivo, 1 h; procedure, shortened: as §6
# Rattus norvegicus [26] = species on record: Rattus norvegicus; test: Radioactivity distribution in heart of tumor-bearing fischer rat after injection of [18F]fluoro-2-methylpropanoic acid after 5 min; type: ADME, organism-based; details: in vivo; procedure, shortened: as §6
# Rattus norvegicus [27] = species on record: Rattus norvegicus; test: Radioactivity distribution in spleen of normal fischer rat after injection of [18F]fluoro-2-methylpropanoic acid after 30 min.; type: ADME, organism-based; details: in vivo, 0.5 h; procedure, shortened: as §4
# Rattus norvegicus [28] = species on record: Rattus norvegicus; test: Radioactivity distribution in liver of normal fischer rat after injection of [18F]-fluoro-2-methylpropanoic acid after 120 min.; type: ADME, organism-based; details: in vivo, 2 h; procedure, shortened: as §2
# Rattus norvegicus [29] = species on record: Rattus norvegicus; test: Radioactivity distribution in liver of normal fischer rat after injection of [18F]fluoro-2-methylpropanoic acid after 30 min.; type: ADME, organism-based; details: in vivo, 0.5 h; procedure, shortened: as §2
# Rattus norvegicus [30] = species on record: Rattus norvegicus; test: Radioactivity distribution in liver of normal fischer rat after injection of [18F]fluoro-2-methylpropanoic acid after 5 min.; type: ADME, organism-based; details: in vivo; procedure, shortened: as §2
# Rattus norvegicus [31] = species on record: Rattus norvegicus; test: Radioactivity distribution in brain of tumor-bearing fischer rat after injection of [18F]fluoro-2-methylpropanoic acid after 5 min; type: ADME, organism-based; details: in vivo; procedure, shortened: as §6
# Rattus norvegicus [32] = species on record: Rattus norvegicus; test: Radioactivity distribution in brain of tumor-bearing fischer rat after injection of [18F]fluoro-2-methylpropanoic acid after 60 min; type: ADME, organism-based; details: in vivo, 1 h; procedure, shortened: as §6
# Rattus norvegicus [33] = species on record: Rattus norvegicus; test: Radioactivity distribution in tumor of tumor-bearing fischer rat after injection of [18F]fluoro-2-methylpropanoic acid after 60 min; type: ADME, organism-based; details: in vivo, 1 h; procedure, shortened: as §5
# Rattus norvegicus [34] = species on record: Rattus norvegicus; test: Radioactivity distribution in testis of normal fischer rat after injection of [18F]fluoro-2-methylpropanoic acid after 120 min.; type: ADME, organism-based; details: in vivo, 2 h; procedure, shortened: as §4
smiles,measurement,setting,value
CC(N)(C[18F])C(=O)O.Cl (centres undefined),ID/g,Rattus norvegicus [1],5.59%
same,ID/g,Rattus norvegicus [2],4.74%
same,ID/g,Rattus norvegicus [3],3.64%
same,ID/g,Rattus norvegicus [4],6.2%
same,ID/g,Rattus norvegicus [5],0.21%
same,ID/g,Rattus norvegicus [6],0.25%
same,ID/g,Rattus norvegicus [7],0.04%
same,ID/g,Rattus norvegicus [8],0.06%
same,ID/g,Rattus norvegicus [9],0.83%
same,ID/g,Rattus norvegicus [10],0.32%
same,ID/g,Rattus norvegicus [11],0.1%
same,ID/g,Rattus norvegicus [12],0.17%
same,ID/g,Rattus norvegicus [13],0.12%
same,ID/g,Rattus norvegicus [14],0.44%
same,ID/g,Rattus norvegicus [15],0.24%
same,ID/g,Rattus norvegicus [16],2.95%
same,ID/g,Rattus norvegicus [17],0.19%
same,ID/g,Rattus norvegicus [18],0.22%
same,ID/g,Rattus norvegicus [19],0.14%
same,ID/g,Rattus norvegicus [20],0.84%
same,ID/g,Rattus norvegicus [21],0.16%
same,ID/g,Rattus norvegicus [22],0.25%
same,ID/g,Rattus norvegicus [23],0.53%
same,ID/g,Rattus norvegicus [24],0.72%
same,ID/g,Rattus norvegicus [25],0.26%
same,ID/g,Rattus norvegicus [26],0.4%
same,ID/g,Rattus norvegicus [27],0.54%
same,ID/g,Rattus norvegicus [28],0.48%
same,ID/g,Rattus norvegicus [29],0.56%
same,ID/g,Rattus norvegicus [30],0.65%
same,ID/g,Rattus norvegicus [31],0.035%
same,ID/g,Rattus norvegicus [32],0.054%
same,ID/g,Rattus norvegicus [33],1.96%
same,ID/g,Rattus norvegicus [34],0.1%

# From ChEMBL document CHEMBL1135739, “Radiolabeled amino acids for tumor imaging with PET: radiosynthesis and biological evaluation of 2-amino-3-[18F]fluoro-2-methylpropanoic acid and 3-[18F]fluoro-2-methyl-2-(methylamino)propanoic acid” (J Med Chem, 2002)
